Platelet DG rel = platelet dense granule release activity. human platelet-rich plasma, SFLLRN dense granule ATP release, luminescence. AID 1663. 300,000 compounds, 0.22% hits. inhibition, %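 (compounds screened at 7.5 µM in platelet-rich plasma)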;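 active = mean replicate score, as percent of positive control, at or above 50; inconclusive = mean below 50 but at least one replicate at or above 50; inactive = mean and every replicate below 50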
SENP8 block-1 = SENP8 protease inhibition; Q96LD8; purified SENP8, Z-RLRGG-aminoluciferin cleavage, luminescence; inhibition, % at 10 µM; 330,000 compounds, 1.2% hits; in the data active = inhibition above about 50%
Target sequence (Q96LD8 whole entry, looked up): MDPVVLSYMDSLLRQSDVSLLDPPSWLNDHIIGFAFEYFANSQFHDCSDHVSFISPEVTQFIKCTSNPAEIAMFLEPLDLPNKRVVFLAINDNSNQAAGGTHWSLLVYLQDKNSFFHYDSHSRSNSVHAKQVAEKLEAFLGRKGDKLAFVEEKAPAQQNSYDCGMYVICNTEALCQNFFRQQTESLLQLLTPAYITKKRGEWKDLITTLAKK
SENP7 inh = inhibitors of human SENP7 protease; inhibition, % at 5 µM; recombinant SENP7, Z-RLRGG-aminoluciferin luminescence, 40 min; 330,000 compounds, 1.5% hits; Q9BQF6;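 active = inhibition above about 50% at the single test dose, limit read from the data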;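 note: plate controls were DMSO with enzyme for no effect and no enzyme buffer wells for full effect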
SENP8 block-2 = blocks human SENP8 cleavage of Nedd8 substrate | 360,000 compounds, 0.64% hits | recombinant SENP8, Nedd8 substrate fluorescence | Q96LD8 | inhibition, % at 20 µM; in the data active = inhibition mostly above about 40%, no sharp cut-off; inactive = mostly below about 27%
SENP6 inh = SENP6 protease inhibition | inhibition, % at 10 µM | Q9GZR1 | Recombinant SENP6 catalytic domain, aminoluciferin luminescence | 330,000 compounds, 1.8% hits;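 active = inhibition above about 50% at the single tested dose, limit read from the data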;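 note: plate controls were DMSO wells with enzyme for no effect and DMSO wells lacking enzyme for full effect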
SENP1 inh = inhibitors of human SENP1 SUMO protease catalytic domain; recombinant SENP1 catalytic domain, CyPet-SUMO1-YPet FRET cleavage; Q9P0U3; 360,000 compounds, 0.21% hits; inhibition, % at 10 µM;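 active = inhibition at least 30% at 10 µM, raw YFP signal under a set limit, fluorescence ratio 0.5 to 1.5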;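 note: 0% = enzyme with DMSO and 100% = no enzyme wells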
Target sequence (Q9P0U3 419-644 limits assumed): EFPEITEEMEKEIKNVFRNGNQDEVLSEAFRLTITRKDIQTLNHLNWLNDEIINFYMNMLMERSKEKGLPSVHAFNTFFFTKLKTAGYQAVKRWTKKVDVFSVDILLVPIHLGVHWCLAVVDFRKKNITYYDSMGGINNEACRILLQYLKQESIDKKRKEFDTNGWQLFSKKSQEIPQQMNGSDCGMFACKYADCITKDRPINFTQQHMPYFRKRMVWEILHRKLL
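Test system: hSENP1 catalytic domain, recombinant; Amount: 20 pM final SENP1 enzyme; Medium: Tris pH 8 buffer plus EDTA, NaCl, BME, BSA, NP40, catalase; Schedule: 50 min enzyme reaction, room temperature, light-protected; Technique: FRET fluorescence in CFP and YFP emission channels; Controls: no-enzyme wells low, DMSO-plus-enzyme wells high control.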
SENP8 confirm = human SENP8 inhibition, confirmed; AID 488912; inhibition, % at 12.5 µM; Recombinant SENP8, Z-RLRGG-aminoluciferin luminescence, 60 min; 6,200 compounds, 40% hits; shares compounds with SENP7 inh;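 active = mean inhibition across replicates above about 50%, limit read from the data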
SENP6 confirm = human SENP6 inhibition, confirmed; shares compounds with SENP7 inh; recombinant SENP6, Z-RLRGG-aminoluciferin luminescence; inhibition, % at 12.5 µM; 6,200 compounds, 58% hits; AID 488915
SENP7 conf = confirmation of human SENP7 protease inhibitors. 6,200 compounds, 69% hits. shares compounds with SENP7 inh. AID 488917. inhibition, % at 12.5 µM. recombinant SENP7, Z-RLRGG-aminoluciferin luminescence, 40 min
Casp3 select = caspase-3 inhibition (SENP selectivity assay); shares compounds with SENP7 inh; purified caspase-3, Z-DEVD-aminoluciferin luminescence, 60 min; inhibition, % at 12.5 µM; 6,200 compounds, 60% hits; AID 488918;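 active = mean inhibition above about 50%, limit read from the data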;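 note: plate controls were enzyme with DMSO for no effect and wells without caspase-3 for full effect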
Target sequence (P42574 28-227 limits assumed): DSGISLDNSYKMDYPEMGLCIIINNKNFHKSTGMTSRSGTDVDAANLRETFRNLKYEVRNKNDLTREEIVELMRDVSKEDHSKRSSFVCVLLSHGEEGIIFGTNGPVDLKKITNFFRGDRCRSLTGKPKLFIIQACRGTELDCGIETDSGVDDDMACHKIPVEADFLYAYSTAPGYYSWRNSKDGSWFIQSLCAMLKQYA
Luc interf = counter-screen for SENP inhibitors: luminescence interference. shares compounds with SENP7 inh. Pre-incubated SENP8/Z-RLRGG-aminoluciferin, luciferase luminescence interference. inhibition, % at 12.5 µM. 6,200 compounds, 39% hits. AID 488919;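 active = mean inhibition above about 50% when retested at one dose, limit read from the data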;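 note: plate controls were DMSO wells with completed reaction for no effect and substrate without enzyme for full effect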
The depositor's hits bear a star; i = inactive; ? = inconclusive; / = no result shown. This is a sample that favours compounds with a hit; in the whole collection about 2.6% have one here.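 Rule for the calls, unless noted: active = mean inhibition above about 50% in the one-dose retest (limit read from the data); inactive = the rest.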

SMILES	Platelet DG rel	SENP8 block-1	SENP7 inh	SENP8 block-2	SENP6 inh	SENP1 inh	SENP8 confirm	SENP6 confirm	SENP7 conf	Casp3 select	Luc interf
O=C(O)c1cc(N=Nc2c(O)[nH]c3ccc([N+](=O)[O-])cc23)ccc1Cl	-1.1	64.8*	49.4	30.5	54.2*	15.1	44.3	25.4	20.8	27.8	37.8
Cc1ccc(C(=O)NCC(=O)OCC(=O)N2CC(C)OC(C)C2)cc1 (stereo not given)	-14.1	-13.1	-13.2	13.8	-8.7	-1.0	/	/	/	/	/
CN1CCSc2ccc(C(=O)Nc3cc(F)ccc3F)cc21	0.4	76.3*	89.1*	-420.6	87.9*	-60.3	86.0*	85.8*	96.4*	78.6*	24.8
Cc1ccc([N+](=O)[O-])cc1S(=O)(=O)Nc1cccc(-c2ccc(N3CCCC3)nn2)c1	6.3	82.6*	15.7	13.1	89.6*	3.2	61.6*	75.6*	87.4*	69.9*	5.5
O=C(NC(=S)Nc1cccc(CO)c1)c1ccc(-c2ccccc2)cc1	3.8	26.8	9.6	6.0	55.8*	0.8	5.5	-2.4	14.6	3.8	-1.0
O=C(CS(=O)c1cccc(Cl)c1)Nc1ccccc1Cl (stereo not given)	2.2	0.9	8.9	18.6	2.0	2.0	/	/	/	/	/
CC(C)Cn1cc(C(=O)NCc2cccs2)c2c3ccccc3n(C)c2c1=O	3.8	5.0	61.7*	-314.0	2.8	-39.0	-1.0	-0.4	-5.2	-1.5	-6.0
O=C(NC1CCCC1)c1ccc2c(c1)S(=O)(=O)c1ccccc1C2=O	-0.3	0.3	-7.7	15.0	2.6	0.5	/	/	/	/	/
O=C(Nc1ccc(-c2noc(CCc3ccccc3)n2)cc1)c1ccco1	17.1	54.5*	60.2*	-9.5	78.1*	-5.2	67.8*	71.0*	89.8*	52.6*	10.5
CCOc1ccccc1N=C1SCC(C)N1C(=O)C1CCN(c2ncnc3sc(C)c(C)c23)CC1 (stereo not given)	/	/	/	-1.1	/	-0.9	/	/	/	/	/
CC(C)(C)c1cc[n+](C2=C([O-])c3ccccc3C(=O)/C2=N\S(=O)(=O)c2cccs2)cc1	11.4	51.3*	35.3	106.0*	65.7*	3.3	51.3*	75.4*	38.9	5.9	-3.1
CCOC(=O)N1CCC(N2C(=O)c3ccc(C(=O)NCCC(C)C)cc3C2=O)CC1	-10.3	5.2	2.4	10.4	-17.2	1.9	/	/	/	/	/
O=C1/C(=C\c2cccc([N+](=O)[O-])c2O)SC(=S)N1Cc1ccccc1	13.1	/	/	25.4	/	5.7	/	/	/	/	/
C#CCOc1c(Br)cc(/C=C2/C(=O)ON=C2C)cc1OC	5.4	3.9	5.2	5.5	-9.7	0.9	/	/	/	/	/
CC1CC(C)CN(S(=O)(=O)c2ccc(C(=O)OCC(=O)Nc3ccccc3)cc2)C1 (stereo not given)	/	/	/	6.1	/	0.7	/	/	/	/	/
O=C(Nc1nc2ccc(Oc3ccccc3)cc2s1)c1cc([N+](=O)[O-])ccc1N1CCOCC1	12.6	-0.4	2.3	30.9	-6.3	-2.1	/	/	/	/	/
Cc1cccc(NC(=O)c2n[nH]c([N+](=O)[O-])c2Br)c1C	-5.0	93.8*	85.2*	11.6	96.7*	3.2	94.2*	96.8*	101.7*	96.1*	94.6*
Cc1ccc(OCc2nc3ccccc3[nH]2)cc1	-2.2	60.7*	67.5*	3.9	45.1	1.1	52.0*	53.2*	77.8*	70.5*	61.2*
O=C(NCCCn1ccnc1)c1ccc(Br)s1	9.9	-2.2	4.4	13.7	-6.9	2.5	/	/	/	/	/
Cc1ccc(C)n1-c1nccc(-c2ccco2)n1	1.2	1.4	-4.0	-417.8	-3.7	-56.3	/	/	/	/	/
CC(=O)c1ccc(N=Nc2ccc(C)cc2)cc1	2.9	82.4*	87.3*	22.4	84.9*	2.2	60.7*	62.1*	79.4*	68.0*	47.5
CCOC(=O)c1c(NC(=O)C2C3CCC(O3)C2C(=O)O)sc(C)c1-c1ccc(C)cc1 (stereo not given)	0.8	6.7	5.9	-19.0	15.6	0.9	/	/	/	/	/
O=C(NC1=NCCS1)c1nc(-c2ccccc2)n(-c2ccccc2)n1	10.8	3.4	-9.9	16.5	0.8	-1.6	/	/	/	/	/
Cc1ccc(C(=O)O/N=C2\CCCc3ccccc32)cc1	13.8	90.1*	97.4*	12.2	97.2*	4.7	71.6*	98.5*	102.7*	84.6*	12.4
CCN(CC)c1ccc(C(=O)OCC(=O)Nc2sccc2C#N)cc1	5.3	21.4	5.6	-9.8	69.3*	-1.4	38.0	42.1	69.9*	21.0	36.7
SMILES	Platelet DG rel	SENP8 block-1	SENP7 inh	SENP8 block-2	SENP6 inh	SENP1 inh	SENP8 confirm	SENP6 confirm	SENP7 conf	Casp3 select	Luc interf
O=C1C=C(c2ccccc2)OC(c2ccccc2)O1 (stereo not given)	-2.5	-0.5	3.6	2.6	9.9	2.2	/	/	/	/	/
CSc1ccc(/C=N/NC(=O)c2cccs2)cc1	23.3	74.0*	88.5*	-384.6	82.9*	1.3	26.0	66.3*	97.9*	86.3*	85.4*
COc1ccc(NC(=O)CSc2nccn2Cc2ccccc2)c(OC)c1	0.8	2.0	-1.5	8.9	-6.3	1.7	/	/	/	/	/
N#C/C(=C\c1cccs1)C(=O)Nc1ccccn1	10.0	24.3	63.6*	18.2	59.4*	-69.3	40.4	49.7	83.2*	71.1*	21.6
Cc1ccc(NC(=O)CSc2nnc(-c3ccco3)o2)c(C)c1	8.4	5.6	0.9	10.4	-10.1	-0.8	/	/	/	/	/
CCc1ccc(/C=N/NC(=O)c2ccccn2)cc1	43.6	78.9*	82.7*	-2.6	82.9*	-0.3	87.3*	86.7*	98.0*	93.8*	86.5*
CCOc1ccc2ccccc2c1C1NC(=O)N(C)C(C)=C1C(=O)OCCOC (stereo not given)	2.5	6.5	-0.8	5.8	8.8	0.6	/	/	/	/	/
CCOC(=O)c1c(C)oc2c1c(C=NCCC(=O)O)c(O)c1ccccc12	-2.1	66.0*	26.1	31.5	76.8*	-31.8	-18.1	43.6	19.5	-2.6	2.3
c1ccc(C2=NN(c3ccccc3)CC2)cc1	?	57.0*	58.5*	-450.5	5.7	-133.2	12.7	23.9	32.5	40.0	36.7
CCS(=O)(=O)C1=NSC2=NC(=O)/C(=C\c3ccc(OC(=O)c4ccco4)c(OC)c3)C(=N)N21	-11.8	13.4	3.4	-7.6	-6.1	-67.4	/	/	/	/	/
Cc1ccc(S(=O)(=O)NC(=NC2CCCCC2)c2ccccc2)cc1	-0.2	-21.0	0.6	14.2	-9.6	3.7	/	/	/	/	/
O=c1[nH]c2ccccc2nc1/C=C/c1ccc(O)cc1	34.5	93.3*	92.1*	-385.4	93.0*	-27.4	96.8*	97.6*	102.0*	91.9*	82.9*

Screening data: PubChem BioAssay, several laboratories
